# In ChEMBL document CHEMBL3352348, “Detailed analysis of (-)-palmyrolide a and some synthetic derivatives as voltage-gated sodium channel antagonists” (J Nat Prod, 2014):
# pIC50: −log10 of the molar value.
# System: not listed separately
# Test: (§1) Antagonist activity against Voltage-gated sodium channel in Swiss-Webster mouse primary cerebrocortical neurons assessed as inhibition of veratridine-induced sodium influx by SBFI-AM dye based fluorescence assay
# Method in brief: (§2)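 Primary cortical neurons from E17 Swiss-Webster mouse embryos, plated at 1.5 × 10^5 cells/well and used at 7–9 days in vitro. Cells were loaded with 10 μM SBFI-AM plus 0.02% Pluronic F-127 for 1 h at 37 °C in Locke's buffer (pH 7.4), then equilibrated 15 min. Baseline was read for 60 s, then compound and/or veratridine was added. Ex 340/380 nm, em 505 nm, background-corrected 340/380 ratio. IC50 from a three-parameter logistic fit, 4–7 experiments.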
row,SMILES,pIC50
1,C[C@@H]1CCCC(=O)N(C)/C=C/CC[C@@H](C)C(=O)O[C@@H](C(C)(C)C)C1,5.68
2,CNC(=O)CCC[C@@H](C)C[C@@H](OC(=O)[C@H](C)CCCCO)C(C)(C)C,< 5.00
3,C[C@H](CCCC(N)=O)C[C@@H](OC(=O)[C@H](C)CC/C=C/I)C(C)(C)C,< 5.00
4,C[C@@H]1CCCC(=O)N(C)/C=C/CC[C@H](C)C(=O)O[C@H](C(C)(C)C)C1,4.68
5,C[C@@H]1CCCC(=O)N(C)CCCC[C@@H](C)C(=O)O[C@@H](C(C)(C)C)C1,5.52
6,C[C@@H]1CCCC(=O)N(C)/C=C/CC[C@@H](C)C(=O)O[C@H](C(C)(C)C)C1,4.72
7,C[C@@H]1CCCC(=O)N(C)/C=C/CC[C@H](C)C(=O)O[C@@H](C(C)(C)C)C1,< 5.00
8,CNC(=O)CCC[C@@H](C)C[C@@H](OC(=O)[C@H](C)CCCC(=O)O)C(C)(C)C,< 5.00
9,C[C@H]1CCCC(=O)N(C)/C=C/CC[C@H](C)C(=O)O[C@H](C(C)(C)C)C1,5.40
10,C[C@H]1CCCC(=O)N(C)/C=C/CC[C@@H](C)C(=O)O[C@H](C(C)(C)C)C1,< 5.00
11,C[C@@H]1CCCC(=O)N(C)CCCC[C@H](C)C(=O)O[C@@H](C(C)(C)C)C1,5.35
12,CNC(=O)CCC[C@@H](C)C[C@@H](OC(=O)[C@@H](C)CCCCO)C(C)(C)C,< 5.00

# Organism: Mus musculus
# Test: as §1
# Method in brief: as §2
row,SMILES,inhibition
1,C[C@@H]1CCCC(=O)N(C)/C=C/CC[C@@H](C)C(=O)O[C@@H](C(C)(C)C)C1,Dose-dependent effect
2,C[C@H]1CCCC(=O)N(C)/C=C/CC[C@H](C)C(=O)O[C@H](C(C)(C)C)C1,Dose-dependent effect
